Data published in ChEMBL document CHEMBL3734652, “Pyrrolo[3,4-c]pyridine-1,3(2H)-diones: A Novel Antimycobacterial Class Targeting Mycobacterial Respiration” (J Med Chem, 2015).
≈ marks a conversion by molar mass, not a printed value.

Tests used:
[1] = system: Mycobacterium tuberculosis; experiment: Antimicrobial activity against clinical isolates of Mycobacterium tuberculosis SAWC 3385 Cas1/Delhi under 7H9 medium assessed as growth inhibition after 14 days by alamar blue assay; format: functional; conditions: 336 h
[2] = system: Mycobacterium tuberculosis; experiment: Antimicrobial activity against clinical isolates of Mycobacterium tuberculosis SAWC 3906 Atyp-beijing under 7H9 medium assessed as growth inhibition after 14 days by alamar blue assay; format: functional; conditions: 336 h
[3] = system: Mycobacterium tuberculosis; experiment: Antimicrobial activity against clinical isolates of Mycobacterium tuberculosis SAWC 3933 LCC under 7H9 medium assessed as growth inhibition after 14 days by alamar blue assay; format: functional; conditions: 336 h
[4] = Kinetic solubility in FaSSIF at pH 6.5 after 2 hours at 25 degC by shake flask method; format: physicochemical; conditions: read-out: Kinetic_solubility
[5] = system: Mycobacterium tuberculosis; experiment: Antimicrobial activity against clinical isolates of Mycobacterium tuberculosis SAWC 2371 Haarlem under 7H9 medium assessed as growth inhibition after 14 days by alamar blue assay; format: functional; conditions: 336 h
[6] = system: Mycobacterium tuberculosis; experiment: Antimicrobial activity against Mycobacterium tuberculosis H37RvMA under GAST/Fe medium assessed as growth inhibition after 14 days by alamar blue assay; format: functional; conditions: 336 h
Outline: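 Broth microdilution in GAST/Fe medium against fully virulent Mtb H37RvMa or its derived strains (cytochrome bd oxidase deletion ΔcydKO; qcrB Ala317Thr point mutant). Plates were incubated 14 days, growth was read by Alamar Blue, and MIC90 was taken as the potency value.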

[7] = Octanol-phosphate buffer partition coefficient, log D of the compound at 100 uM at pH 7.4 after 3 hrs by shake flask method; format: physicochemical
[8] = Intrinsic clearance in mouse liver microsomes assessed per mg of protein at 0.1 uM by LC-MS/MS method in presence or absence of NADPH; format: ADME
[9] = Metabolic stability in human liver S9 fractions assessed as residual compound at 0.1 uM after 40 mins by LC-MS/MS method in presence or absence of NADPH; format: ADME; conditions: read-out: Stability
[10] = system: Mycobacterium tuberculosis; experiment: Antimicrobial activity against GFP expressing recombinant Mycobacterium tuberculosis H37RvMA under 7H9 medium assessed as growth inhibition after 14 days by broth microdilution method; format: functional; conditions: 336 h
[11] = system: Liver microsome; experiment: Intrinsic clearance in rat liver microsomes assessed per mg of protein at 0.1 uM by LC-MS/MS method in presence or absence of NADPH; format: ADME
[12] = system: Liver microsome; experiment: Intrinsic clearance in human liver microsomes assessed per mg of protein at 0.1 uM by LC-MS/MS method in presence or absence of NADPH; format: ADME
[13] = system: Vero; experiment: Cytotoxicity against African green monkey Vero cells assessed as cell viability by MTT assay; format: cell-based; conditions: Chlorocebus sabaeus
Outline: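 VERO kidney epithelial cells from African green monkey were exposed to compounds at concentrations up to 100 μM, and IC₅₀ was reported.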

[14] = system: Mycobacterium tuberculosis; experiment: Antimicrobial activity against GFP expressing recombinant Mycobacterium tuberculosis H37RvMA under GAST/Fe medium assessed as growth inhibition after 14 days by broth microdilution method; format: functional; conditions: 336 h
[15] = Half life in human plasma at 0.1 uM by LC-MS/MS method; format: ADME, cell-free
[16] = Cmax in C57/BL6 mouse at 20 mg/kg, po by LC-MS method; format: ADME, organism-based; parameters: dose 20 mg/kg, route oral; conditions: in vivo
Outline: (§1)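 C57/BL6 mice were given a single dose of 5 mg/kg iv or 20 mg/kg po. Each dose was tested alone and co-dosed with aminobenzotriazole, a nonspecific cytochrome P450 inhibitor. Plasma exposure was followed, and each parameter is the mean of three animals.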

[17] = Cmax in anesthetized C57/BL6 mouse at 5 mg/kg, iv by LC-MS method; format: ADME, organism-based; parameters: dose 5 mg/kg, route intravenous; conditions: in vivo; outline: as §1
[18] = Tmax in anesthetized C57/BL6 mouse at 5 mg/kg, iv co-administered with amino-benzotriazole by LC-MS method; format: ADME, organism-based; conditions: in vivo; outline: as §1
[19] = Apparent half-life in anesthetized C57/BL6 mouse at 5 mg/kg, iv by LC-MS method; format: ADME, organism-based; conditions: in vivo, read-out: t1/2(app) (converted); outline: as §1
[20] = Oral bioavailability in C57/BL6 mouse at 20 mg/kg co-administered with amino-benzotriazole by LC-MS method; format: ADME, organism-based; conditions: in vivo; outline: as §1
[21] = Tmax in C57/BL6 mouse at 20 mg/kg, po co-administered with amino-benzotriazole by LC-MS method; format: ADME, organism-based; conditions: in vivo; outline: as §1
[22] = Tmax in anesthetized C57/BL6 mouse at 5 mg/kg, iv by LC-MS method; format: ADME, organism-based; conditions: in vivo; outline: as §1
[23] = Ratio of Cmax in C57/BL6 mouse at 20 mg/kg, po co-administered with amino-benzotriazole to MIC90 for Mycobacterium tuberculosis H37RvMA in GAST/Fe medium
[24] = Tmax in C57/BL6 mouse at 20 mg/kg, po by LC-MS method; format: ADME, organism-based; conditions: in vivo; outline: as §1
[25] = Oral bioavailability in C57/BL6 mouse at 20 mg/kg by LC-MS method; format: ADME, organism-based; conditions: in vivo; outline: as §1
[26] = Cmax in C57/BL6 mouse at 20 mg/kg, po co-administered with amino-benzotriazole by LC-MS method; format: ADME, organism-based; parameters: dose 20 mg/kg, route oral; conditions: in vivo; outline: as §1
[27] = Total clearance in anesthetized C57/BL6 mouse at 5 mg/kg, iv co-administered with amino-benzotriazole by LC-MS method; format: ADME, organism-based; conditions: in vivo; outline: as §1
[28] = AUC (0 to infinity) in anesthetized C57/BL6 mouse at 5 mg/kg, iv by LC-MS method; format: ADME, organism-based; parameters: dose 5 mg/kg, route intravenous, time infinity; conditions: in vivo; outline: as §1
[29] = AUC (0 to infinity) in anesthetized C57/BL6 mouse at 5 mg/kg, iv co-administered with amino-benzotriazole by LC-MS method; format: ADME, organism-based; parameters: dose 5 mg/kg, route intravenous, time infinity; conditions: in vivo; outline: as §1
[30] = Volume of distribution in anesthetized C57/BL6 mouse at 5 mg/kg, iv by LC-MS method; format: ADME, organism-based; conditions: in vivo; outline: as §1
[31] = AUC (0 to infinity) in C57/BL6 mouse at 20 mg/kg, po by LC-MS method; format: ADME, organism-based; parameters: dose 20 mg/kg, route oral, time infinity; conditions: in vivo; outline: as §1
[32] = Apparent half-life in anesthetized C57/BL6 mouse at 5 mg/kg, iv co-administered with amino-benzotriazole by LC-MS method; format: ADME, organism-based; conditions: in vivo, read-out: t1/2(app) (converted); outline: as §1
[33] = Cmax in anesthetized C57/BL6 mouse at 5 mg/kg, iv co-administered with amino-benzotriazole by LC-MS method; format: ADME, organism-based; parameters: dose 5 mg/kg, route intravenous; conditions: in vivo; outline: as §1
[34] = Apparent half-life in C57/BL6 mouse at 20 mg/kg, po co-administered with amino-benzotriazole by LC-MS method; format: ADME, organism-based; conditions: in vivo, read-out: t1/2(app) (converted); outline: as §1
[35] = Apparent half-life in C57/BL6 mouse at 20 mg/kg, po by LC-MS method; format: ADME, organism-based; conditions: in vivo, read-out: t1/2(app) (converted); outline: as §1
[36] = system: Mus musculus; experiment: Ratio of AUC (0 to infinity) in C57/BL6 mouse at 20 mg/kg, po co-administered with amino-benzotriazole to AUC (0 to infinity) in C57/BL6 mouse at 20 mg/kg, po without co-administration of amino-benzotriazole; format: ADME, organism-based; conditions: in vivo
[37] = AUC (0 to infinity) in C57/BL6 mouse at 20 mg/kg, po co-administered with amino-benzotriazole by LC-MS method; format: ADME, organism-based; parameters: dose 20 mg/kg, route oral, time infinity; conditions: in vivo; outline: as §1
[38] = Volume of distribution in anesthetized C57/BL6 mouse at 5 mg/kg, iv co-administered with amino-benzotriazole by LC-MS method; format: ADME, organism-based; conditions: in vivo; outline: as §1
[39] = Total clearance in anesthetized C57/BL6 mouse at 5 mg/kg, iv by LC-MS method; format: ADME, organism-based; conditions: in vivo; outline: as §1
[40] = Plasma protein binding in human at 5 uM preincubated for 1 hr by LC-MS/MS method; format: ADME, cell-free; conditions: read-out: PPB (converted)

What does the source list for COc1cccc(CN2C(=O)c3c(C)nc(-c4nc(C)no4)c(N)c3C2=O)c1?
MIC90 [1]: 0.075 µM (≈ 0.0285 µg/mL); MIC90 [2]: 0.075 µM (≈ 0.0285 µg/mL); MIC90 [3]: 0.15 µM (≈ 0.0569 µg/mL); solubility kinetic at 2 h [4]: < 5 µM; MIC90 [5]: 0.3 µM (≈ 0.114 µg/mL); MIC90 [6]: < 0.156 µM

Which results are given for Cc1noc(-c2nc(C)c3c(c2N)C(=O)N(Cc2cccc(OC(F)(F)F)c2)C3=O)n1?
logD at 3 h, 100 µM [7]: 3.64; CLint [8]: 65.7 µL/min/mg; remaining at 40 min, 0.1 µM [9]: 93%; MIC90 [10]: > 20 µM; CLint [11]: 32.4 µL/min/mg; CLint [12]: 15.4 µL/min/mg; IC50 [13]: > 100 µM; MIC90 [14]: 0.052 µM; solubility kinetic at 2 h [4]: 6.3 µM (≈ 2.73 µg/mL); half-life at 0.1 µM [15]: > 6 h; MIC90 [6]: 0.0637 µM (≈ 0.0276 µg/mL)

For Cc1noc(-c2nc(C)c3c(c2N)C(=O)N(Cc2cccc(Cl)c2)C3=O)n1, which logD at 3 h, 100 µM [7] is on record?
The logD at 3 h, 100 µM was 3.34.

What about the CLint [8] of the same compound?
The CLint was under 11.6 µL/min/mg.

What about the Cmax [16] of the same compound?
The Cmax was 33 nM.

What about the remaining at 40 min, 0.1 µM [9] of the same compound?
Its remaining at 40 min, 0.1 µM is 97%.

And the MIC90 [10]?
The MIC90 was over 20 µM.

And the Cmax [17]?
Its Cmax is 622 nM.

What about the Tmax [18] of the same compound?
The Tmax was 0.17 h.

What about the half-life [19] of the same compound?
The half-life was 7.01 h.

And the MIC90 [1]?
Its MIC90 is 0.6 µM (≈ 0.23 µg/mL).

What about the bioavailability [20] of the same compound?
Its bioavailability is 26%.

And the CLint [11]?
Its CLint is under 11.6 µL/min/mg.

What about the Tmax [21] of the same compound?
Its Tmax is 0.5 h.

And the Tmax [22]?
The Tmax was 0.17 h.

What about the MIC90 [2] of the same compound?
Its MIC90 is 0.15 µM (≈ 0.0576 µg/mL).

What about the CLint [12] of the same compound?
The CLint was under 11.6 µL/min/mg.

And the MIC90 [3]?
Its MIC90 is 0.15 µM (≈ 0.0576 µg/mL).

And the Ratio [23]?
The Ratio was 2.

And the IC50 [13]?
Its IC50 is over 100 µM.

And the MIC90 [14]?
The MIC90 was 0.065 µM.

And the Tmax [24]?
The Tmax was 1 h.

And the solubility kinetic at 2 h [4]?
The solubility kinetic at 2 h was 72 µM (≈ 27.6 µg/mL).

What about the bioavailability [25] of the same compound?
The bioavailability was 2%.

And the Cmax [26]?
Its Cmax is 167 nM.

What about the MIC90 [5] of the same compound?
The MIC90 was 0.6 µM (≈ 0.23 µg/mL).

What about the clearance [27] of the same compound?
Its clearance is 94.5 mL/min/kg.

And the AUC(0-inf) [28]?
Its AUC(0-inf) is 1.27 µM·h.

And the AUC(0-inf) [29]?
Its AUC(0-inf) is 2.65 µM·h.

What about the Vd [30] of the same compound?
The Vd was 104 L/kg.

What about the half-life at 0.1 µM [15] of the same compound?
Its half-life at 0.1 µM is 1.03 h.

And the AUC(0-inf) [31]?
Its AUC(0-inf) is 0.133 µM·h.

And the half-life [32]?
The half-life was 7.31 h.

What about the Cmax [33] of the same compound?
Its Cmax is 1530 nM.

And the half-life [34]?
Its half-life is 3.39 h.

And the half-life [35]?
Its half-life is 2.19 h.

And the MIC90 [6]?
The MIC90 was under 0.156 µM.

What about the “Ratio AUC” value [36] of the same compound?
The value was 10.

What about the AUC(0-inf) [37] of the same compound?
The AUC(0-inf) was 1.33 µM·h.

What about the Vd [38] of the same compound?
Its Vd is 53.1 L/kg.

And the clearance [39]?
Its clearance is 171 mL/min/kg.

And the fraction unbound at 1 h, 5 µM [40]?
Its fraction unbound at 1 h, 5 µM is 0.033.
